Bioassay records from PubChem.
RORa activator = RORA (human) activation. P35398. CHO-K1 Gal4-RORA LBD luciferase reporter, luminescence; percent increase over mock-subtracted basal signal. 65,000 compounds, 1.5% hits. activation, % at 10 µM. AID 560;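 active means activation above the mean of all tested compounds plus 3 SD, cut at about 49% in these data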
Target sequence (P35398 whole entry, looked up, the tested form may be a part): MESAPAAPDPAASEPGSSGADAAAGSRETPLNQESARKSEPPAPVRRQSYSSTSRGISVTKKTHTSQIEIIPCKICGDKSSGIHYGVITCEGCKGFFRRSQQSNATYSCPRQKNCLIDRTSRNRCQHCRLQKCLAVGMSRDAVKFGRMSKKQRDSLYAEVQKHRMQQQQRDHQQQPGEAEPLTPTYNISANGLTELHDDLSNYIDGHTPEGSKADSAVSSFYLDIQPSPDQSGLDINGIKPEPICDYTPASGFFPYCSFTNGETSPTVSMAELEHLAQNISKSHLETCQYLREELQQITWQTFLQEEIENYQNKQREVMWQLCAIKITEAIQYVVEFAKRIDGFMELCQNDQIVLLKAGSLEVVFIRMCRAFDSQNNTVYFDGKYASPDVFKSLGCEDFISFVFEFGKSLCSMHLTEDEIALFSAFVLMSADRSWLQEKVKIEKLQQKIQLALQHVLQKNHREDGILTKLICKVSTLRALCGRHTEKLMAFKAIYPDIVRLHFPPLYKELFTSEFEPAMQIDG
SF-1 act = activators of human nuclear receptor SF-1; Q13285; CHO-K1 Gal4-SF-1 LBD luciferase reporter; % increase over DMSO SF-1-specific signal; activation, % at 10 µM; 65,000 compounds, 1.9% hits;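 active means activation above the mean activation of all tested compounds plus 3 SD, cut at about 50% in these data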
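Assay system – CHO-K1 cells with Gal4–hSF-1 LBD chimera plus Gal4-driven luciferase · Quantity – 4,000 cells per well · Times – compound added 1 h post-seeding, 20 h exposure at 37 °C, 5% CO2 · Measured by – luciferase light emission · Benchmarks – DMSO and mock-transfected background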
JNK3 blocker = JNK3 (human) kinase inhibition; 60,000 compounds, 0.61% hits; inhibition, % at 8 µM; purified JNK3 kinase activity, HTS; AID 746; in the data active means inhibition above about 17%
MKP-1 inh = inhibitors of human MKP-1 phosphatase; P28562; recombinant MKP-1, OMFP hydrolysis fluorescence; inhibition, %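 (compounds tested at a single concentration somewhere between 10 and 100 µM)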; 65,000 compounds, 0.15% hits;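 active means inhibition above about 50%, limit read from the data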
Cdc25B inh = human M-phase inducer phosphatase 2 inhibition | P30305 | recombinant Cdc25B, OMFP fluorescence Ex485/Em525 | inhibition, %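 (compounds tested at 10 µM final in the well)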 | 65,000 compounds, 0.1% hits; in the data active means inhibition above about 50%
Hsp90 block = displaces geldanamycin probe from tumor Hsp90 | P07900 | NCI-N417 lysate Hsp90, Cy3B-geldanamycin FP displacement | inhibition, % at 30 µM | 64,000 compounds, 0.35% hits | AID 429;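 active means inhibition above 50%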
Numbers stand for hits; - = inactive; . = not tested or not shown. Only some compounds are listed: those with a hit (about 3.4% of all), similar ones and a draw of the others.

SMILES | RORa activator | SF-1 act | JNK3 blocker | MKP-1 inh | Cdc25B inh | Hsp90 block
NC(=O)CSc1ncnc2c1oc1ccccc12 | - | - | - | - | - | -
Cc1cccc(NC(=O)c2cnc3sccn3c2=O)c1 | - | - | - | - | - | -
Cc1cc(C(=O)Nc2ccccn2)cs1 | 56 | 62 | - | - | - | -
C=CC(N)CCC(=O)O (configuration not stated) | . | . | . | . | . | -
O=C(O)c1ccccc1C1=Nc2ccc(O)cc2Oc2cc(O)ccc21 | - | - | - | - | - | 61
CC(C)CCNC(=O)C(c1ccco1)N(Cc1ccc(F)cc1)C(=O)c1snc(C(N)=O)c1N (configuration not stated) | - | - | - | - | - | -
O=C(Nc1cccnc1)c1cnn2cccnc12 | - | - | - | - | - | -
CCOC(=O)c1[nH]cnc1C(=O)Nc1ccccn1 | - | - | - | - | - | -
c1ccc(OCCOc2ncnc3ccccc23)cc1 | - | 50 | - | - | - | -
O=C(Nc1cccnc1)c1ccc(COc2ccccc2Br)o1 | - | - | 20.7 | - | - | -
O=C(Cn1cnc2c(oc3ccccc32)c1=O)c1ccccc1 | 93 | 61 | - | - | - | -
O=C(NCc1cccnc1)c1ccc(COc2ccccc2Br)o1 | - | - | - | - | - | -
CC1(C)Cc2nc3sc4c(=O)n(CC(=O)NCc5ccco5)cnc4c3cc2CO1 | - | 62 | . | - | - | .
CCOC(=O)N1CCN(c2ccc(S(=O)(=O)N(Cc3ccccc3)Cc3ccccc3)cn2)CC1 | - | - | - | - | - | -
c1ccc2[nH]c(SCc3ccc(-c4nnco4)cc3)nc2c1 | - | - | - | - | - | 94
O=C(Nc1ccc2c(c1)OCO2)c1c(F)c(F)c(F)c(F)c1F | - | - | - | - | - | -
O=C(CCc1ccccc1)Nc1ccc(Cl)cn1 | - | 60.5 | - | - | - | -
O=c1[nH]c(N2CCOCC2)nc2c1CCCC2 | - | - | - | - | - | -
CC(=O)Nc1cccc(NC(=O)c2oc3ccccc3c2C)c1 | - | 51 | - | - | - | -
CCOC(=O)C1CSC(CC(=O)Nc2ccc(Cl)cc2)C(=O)N1 (configuration not stated) | - | - | - | - | - | -
Cc1cc(C)n(C(=O)c2cc3ccccc3c(=O)o2)n1 | - | - | - | - | - | -
Cn1c(NCc2c[nH]c3ccccc23)nc2ccccc21 | 63.8 | 77.6 | - | - | - | -
O=C(COc1ccccc1Cl)Nc1ccc(Cl)cn1 | 62.0 | 74.5 | - | - | - | -
O=P(O)(CCCCP(=O)(O)CCc1ccccc1)CCc1ccccc1 | - | - | - | - | - | -
O=C(c1ccco1)N1CCN(S(=O)(=O)c2cccc(C(F)(F)F)c2)CC1 | - | - | - | - | - | -
SMILES | RORa activator | SF-1 act | JNK3 blocker | MKP-1 inh | Cdc25B inh | Hsp90 block
Cc1ccc(CCNC(=O)CCNS(=O)(=O)c2ccc3c(c2)c(=O)n(C)c(=O)n3C)cc1 | - | - | - | - | - | -
Cc1nc2c([nH]1)c(=O)n(C)c(=O)n2Cc1ccco1 | . | . | . | . | . | -
COC(=O)c1sc2nc(-c3ccco3)ccc2c1N | - | 66 | - | - | - | -
CNc1nc(N2CCc3ccccc32)ncc1F | - | 75 | - | - | - | -
CC(=O)Nc1cccc(-c2nc3ccccc3c(=O)o2)c1 | - | - | 18 | - | - | -
N#Cc1cn(-c2ccccc2)nc1-c1ccc2c(c1)OCCO2 | 61.7 | 55.4 | - | - | - | -
CC(C)(C)c1ccc(OCCn2ccccc2=O)cc1 | - | 67 | - | - | - | -
CNc1nc(-c2ccc(Cl)cc2)cs1 | - | 64 | . | - | - | .
Cc1ccc2c(c1)CC1(CN2C)C(=O)OC2(CCCCC2)OC1=O | - | - | 31 | - | - | -
CCc1nnc(NC(=O)c2ccc(COc3ccc(C)cc3)o2)s1 | - | 52 | - | - | - | -
CC1CCCC(NC(=O)CCn2c(=O)oc3ccccc32)C1C (configuration not stated) | - | - | - | - | - | -
CCN(CC)S(=O)(=O)c1ccc(NC(=O)c2ccccn2)cc1 | 48.6 | 55.0 | - | - | - | -
CN(C)C=Nc1ccc2nn(-c3ccccc3)nc2c1 | - | 74 | - | - | - | -
Oc1ccccc1C1=Nc2nc3ccccc3n2C(c2ccccc2)C1 (configuration not stated) | 81 | - | - | - | - | -
O=C(CSc1n[nH]c(-c2ccccc2)n1)c1ccc(O)c(O)c1 | - | - | - | - | - | 76
CC(=O)/C=C(\C)Nc1ccc(-c2cnc(-c3ccccc3)o2)cc1 | 88 | 57 | - | - | - | -
COCCCn1c(SCC(=O)n2c(C)c(C)c3ccccc32)nnc1-c1ccoc1C | - | - | - | - | - | -
Cc1csc(NC(=O)CSc2nnc(Cn3c(=O)sc4ccccc43)n2-c2ccccc2)n1 | - | - | - | - | - | -
Cc1ccc(-c2cc(C(=O)N3CCN(c4ncccn4)CC3)c3ccccc3n2)cc1 | - | 53.7 | - | - | - | -
CC(C)CNC(=O)CN(C1CCCCC1)S(=O)(=O)c1ccccc1 | - | - | . | - | - | .
Cc1cc2c(c(=O)o1)C(C13C=CC(CC1)C3)C(C#N)=C(N)O2 (configuration not stated) | - | - | - | - | - | -
Cc1cccc(S(=O)(=O)NCCC(=O)OC(C)C(=O)NC(=O)NC2CCCCC2)c1 (configuration not stated) | - | - | - | - | - | -
CCOC(=O)N1CCN(C(=O)c2ccc(CN(c3ccccc3)S(C)(=O)=O)cc2)CC1 | - | - | . | - | - | .
O=C(CSc1cn(Cc2ccccc2)c2ccccc12)Nc1nccs1 | 76 | 84 | - | - | - | -
Cc1ccc2nc(-c3ccc(NC(=O)c4ccco4)cc3)[nH]c2c1 | - | 50 | - | - | - | -
SMILES | RORa activator | SF-1 act | JNK3 blocker | MKP-1 inh | Cdc25B inh | Hsp90 block
CN(C)S(=O)(=O)c1ccc(NC(=O)c2ccccn2)cc1 | 56.7 | 74.0 | - | - | - | -
COc1cc(C2c3c(oc4c(C)cc(C)cc4c3=O)C(=O)N2Cc2cccnc2)cc(OC)c1OC (configuration not stated) | - | - | - | - | - | -
CCNc1nc(-c2ccc(Cl)cc2)cs1 | 50 | - | . | - | - | .
CC(=O)Nc1cccc(NC(=O)c2cc3ccccc3o2)c1 | - | 87 | - | - | - | -
COC(=O)CCC(=O)Oc1ccc(OC(=O)CCC(=O)OC)cc1 | . | . | . | 56 | 59 | .
Cc1onc(-c2ccccc2Cl)c1C(=O)Nc1ccc2c(c1)OCO2 | - | - | - | - | - | -
Nn1cnnc1SCC(=O)Nc1ccc(C2CCCCC2)cc1 | - | 53.6 | - | - | - | -
O=C(COc1ccc(-n2cnnn2)cc1)NCCc1ccc(F)cc1 | - | - | - | - | - | -
O=C(Nc1ccc2c(c1)OCO2)c1cccc(Cl)c1 | - | 67 | - | - | - | -
CC(C)C(=O)Nc1cccc(NC(=O)c2cc3ccccc3o2)c1 | - | - | - | - | - | -
COC(=O)c1ccccc1NC(=O)Cn1cc2c(n1)CCC(C)C2 (configuration not stated) | - | - | - | - | - | -
COc1ccc(OCc2ccc(C(=O)O)cc2)cc1 | - | 64 | - | - | - | -
